The list is not random: actives were taken first. Their share in the collection is about 1.9%.
proKLK7 act: activates the human kallikrein-7 zymogen; purified proKLK7, EDANS-DABCYL substrate fluorescence; 100% is mature enzyme control, 0% vehicle; activation, % at 7 µM; hit rate 0.9% among 370,000; P49862;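 active means activation above the mean of all tested compounds plus 3 SD, computed per campaign excluding outliers beyond control limits, cut at about 13% in these data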
Target sequence (P49862 whole entry, looked up): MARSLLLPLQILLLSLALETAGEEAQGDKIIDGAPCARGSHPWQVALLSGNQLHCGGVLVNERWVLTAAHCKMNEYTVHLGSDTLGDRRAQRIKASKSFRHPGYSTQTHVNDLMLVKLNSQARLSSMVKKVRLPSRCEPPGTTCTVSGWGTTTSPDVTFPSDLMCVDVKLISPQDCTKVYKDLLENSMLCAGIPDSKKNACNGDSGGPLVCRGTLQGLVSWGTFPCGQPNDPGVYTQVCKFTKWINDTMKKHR
Rce1 inhib: inhibitors of yeast Ras-converting enzyme. Q03530. yeast membranes, quenched prenylated peptide cleavage fluorescence. calls only. hit rate 0.27% among 290,000. AID 2563;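 active means fall in fluorescence gain of 50% or more versus controls, with final raw signal at or below 3038400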
Target sequence (Q03530 whole entry, looked up): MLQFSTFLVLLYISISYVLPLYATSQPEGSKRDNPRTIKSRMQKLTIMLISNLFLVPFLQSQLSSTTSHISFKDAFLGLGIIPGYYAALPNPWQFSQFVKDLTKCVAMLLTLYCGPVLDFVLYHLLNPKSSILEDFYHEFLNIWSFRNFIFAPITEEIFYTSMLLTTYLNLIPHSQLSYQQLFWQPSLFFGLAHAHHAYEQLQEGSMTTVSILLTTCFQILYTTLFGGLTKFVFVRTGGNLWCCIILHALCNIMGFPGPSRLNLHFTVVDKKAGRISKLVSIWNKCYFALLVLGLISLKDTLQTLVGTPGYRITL
V-ATPase pHluor: regulators of yeast V-ATPase proton transport. S. cerevisiae, pHLuorin cytosolic pH fluorescence. AID 504577. hit rate 0.37% among 350,000. response, % at 10 µM; in the data active means response mostly above about 7.3%, no sharp cut-off; inactive means mostly below about 5.4%; further: actives read high
beta cell repl: MIN6 beta-cell proliferation induction; hit rate 0.29% among 330,000; proliferation, % at 10 µM; MIN6 cells proliferation, ATPlite luminescence, 48 h; cells starved in 0.2% serum; 100% = growth in 10% serum;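 active means compounds whose signal lies at least 3.5 SD above the mean of all wells on their plate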
T cell HTS: T cell immune modulators affecting CD8 T cell-vesicle binding. 2C CD8+ T cell-vesicle binding, flow cytometry; active compounds read low. response (vesicle binding), % at 7 µM. hit rate 0.068% among 330,000. AID 2052;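 active means response, share of CD8 T cells binding vesicles, and their 90th percentile fluorescence all below set limits, cut at about 80% in these data, passing the limit was not always enough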;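 further: values below 100% mean blocked vesicle binding to the CD8+ T cells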
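System: murine 2C transgenic CD8+ T lymphocytes; also added: QL9-loaded Drosophila micro-vesicles; times: binding 1.5 h at 37 °C; measured by: flow cytometry, PE anti-B7-1 (FL2) versus Alexa647 anti-CD8 (FL8), PFA-fixed; control set: Peptide-free naked vesicles (low) and QL9 vesicles with 0.7% DMSO vehicle (high)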
CR mimetic SO: lowers age-related superoxide in aged yeast cells | AID 2690 | S. cerevisiae aged cells, superoxide DHE fluorescence; active compounds read low | superoxide response (% of plate mean), % at 10 µM | hit rate 0.18% among 330,000;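 active means superoxide response under a set limit, about three screen SD below normal, cut at about 65% in these data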;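 further: yeast aged for seven days with compound at 30 °C before DHE staining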
Of the large screens only hits and unclear results are named; the others gave an inactive call.

COc1ccc(C(=O)NNS(=O)(=O)c2ccc(OC)cc2)cc1	none
COC(=O)[C@]12C[C@H](CC(=O)N3CCN(C(=O)c4ccco4)CC3)C(=O)N(CCc3ccc(OC)c(OC)c3)C1=C[C@H](C1CCCC1)O[C@@H]2C	none (no result: Rce1 inhib, V-ATPase pHluor, beta cell repl, T cell HTS, CR mimetic SO)
Cc1ccc(NC(=O)CCc2ccc(S(=O)(=O)NC3CCCCC3)cc2)cc1	Rce1 inhib active
O=C(c1ccccc1F)N1CCc2ccccc21	T cell HTS 0.0
CCc1cc2c(nc1CC)CCCN2S(=O)(=O)c1c(C)noc1C	none (no result: Rce1 inhib, V-ATPase pHluor, beta cell repl, T cell HTS, CR mimetic SO)
O=C(NCCO)C(c1ccccc1)c1ccccc1	none
COc1cccc(CNC(=O)c2cc(C3CC3)nc3c2cnn3C(C)C)c1	none (no result: Rce1 inhib)
CCn1c(=S)[nH]c2c(c1=O)C(C)(C)Cc1ccccc1-2	V-ATPase pHluor 13.0 (no result: beta cell repl, T cell HTS, CR mimetic SO)
Cc1cc(=O)c2ccccc2n1CC(=O)NCc1ccccc1	none
COc1ccc(N2C(=O)N3[C@H](c4ccc(Cl)cc4)[C@@H]4C(=O)N(C5CCCCC5)C(=O)[C@@H]4[C@]3(Cc3ccc(Cl)cc3)C2=O)cc1	none
CC(CCc1ccccc1)NCC(O)c1ccc(O)c(C(N)=O)c1 (configuration not stated)	Rce1 inhib active
Cc1oc(-c2ccc(-c3ccccc3)cc2)nc1CN(CCO)C(C)C	none
Cc1cc(N2C(=O)C3C4C=CC(C4)C3C2=O)ccc1NC(=O)c1cccs1 (configuration not stated)	Rce1 inhib active
Cc1ccc(SCc2c(C(=O)N/N=C/c3ccc4c(c3)OCO4)nnn2-c2nonc2N)cc1	none
Cc1nn(C)c(C(=O)NC2C3CC4CC(C3)CC2C4)c1Cl (configuration not stated)	beta cell repl 7.7
COc1ccc(OCCCC(=O)Nc2ccc3c(c2)OCO3)cc1	V-ATPase pHluor 16
COC(=O)Nc1nnc(-c2ccncc2)s1	Rce1 inhib active
CC[C@H]1CC2CN3CCc4c([nH]c5c([C@H]6C[C@H]7[C@H](CC)CN(C)[C@@H](Cc8c6[nH]c6ccccc86)[C@H]7C(=O)OC)c(OC)ccc45)C(C(=O)OC)(C2)C13	none (no result: proKLK7 act, Rce1 inhib, V-ATPase pHluor)
CCCCOc1ccc(-c2cc(C(F)(F)F)c(C#N)c(SCC(=O)O)n2)cc1	Rce1 inhib active
CN(c1ccc(C(=O)Nc2ccccn2)cc1)S(=O)(=O)c1ccccc1	T cell HTS 57.0
CCOc1c(Cl)cc(CNCC(C)C)cc1Cl	V-ATPase pHluor 20
O=C(CSc1nc2ccccc2s1)N1N=C(c2cccs2)CC1c1ccc(F)cc1 (configuration not stated)	Rce1 inhib active
CCC1(c2ccccc2)NC(=O)N(CC(=O)Nc2ccc3c(C)cc(=O)oc3c2)C1=O (configuration not stated)	Rce1 inhib active
COc1ccc2c(c1)cc(C(=O)N[C@@H](CCSC)C(=O)N1CCC(C(=O)O)CC1)n2C	Rce1 inhib active
Cc1ccc(SCc2c(C(=O)N/N=C/c3ccccc3)nnn2-c2nonc2N)cc1	Rce1 inhib active
CCN1CCN(C(=O)c2cnn3c(C(F)F)cc(-c4ccc(C)cc4)nc23)CC1	proKLK7 act 13
Cc1ccc(/C=N/NC(=O)c2nnn(-c3nonc3N)c2CSc2ccccc2)cc1	none
C=CCN=C(NC#N)SC	CR mimetic SO 43
Cc1ccc(OCCN2C(=O)C(=O)c3cc(C)ccc32)cc1	Rce1 inhib active
N#CCCCc1cn(-c2ccc(-c3noc4c3C(=O)N(CC(=O)N3CCOCC3)CC4)cc2)nn1	none (no result: Rce1 inhib, V-ATPase pHluor, beta cell repl, T cell HTS, CR mimetic SO)
COCCn1c(C)cc(C(=O)CN2C(=O)NC3(CCCCCCC3)C2=O)c1C	T cell HTS 0.0
COc1ccc(NC(=O)c2nc(SC)ncc2Cl)cc1	none
Cc1cc(Br)cn2c(Cc3ccsc3)c(-c3ccc(F)cc3)nc12	none (no result: Rce1 inhib, V-ATPase pHluor, beta cell repl, T cell HTS, CR mimetic SO)
Cc1ccc(-c2n[nH]c(=S)n2-c2ccccc2)cc1	T cell HTS 80.9
O=S(=O)(CS(=O)(=O)c1ccccc1Br)c1ccccc1Br	none (no result: Rce1 inhib, V-ATPase pHluor, beta cell repl, T cell HTS, CR mimetic SO)
O=C(COC(=O)c1cc(S(=O)(=O)N2CCOCC2)ccc1Cl)Nc1ccccc1Cl	none (no result: Rce1 inhib, T cell HTS, CR mimetic SO)
Nc1nonc1-n1nnc(C(=O)N/N=C/c2ccccc2)c1CSc1ccc(Cl)cc1	Rce1 inhib active
COc1ccc(C(=O)N(Cc2ccccc2)c2cccc(C)c2)c(OC)c1OC	none
COc1ccc(C(=O)NCC(C)(C)N2CCOCC2)cc1S(=O)(=O)NCc1ccc(Cl)cc1	V-ATPase pHluor 21.4 (no result: Rce1 inhib, beta cell repl, T cell HTS, CR mimetic SO)
CCN(CC)CCCNC(=S)N(Cc1cccnc1)Cc1cc2cc(C)ccc2[nH]c1=O	none
CC(C)[C@@H](C)/C=C/[C@@H](C)[C@H]1CC[C@@H]2[C@]1(C)CCC1[C@]23C=C[C@]2(C[C@@H](O)CC[C@]12C)N(C(=O)Cc1ccccc1)O3 (some centres not stated)	none (no result: Rce1 inhib, V-ATPase pHluor, beta cell repl, T cell HTS, CR mimetic SO)
O=C(/C=C/c1cccs1)NNC(=O)c1ccccc1	T cell HTS 30.6 (no result: Rce1 inhib)
O=C(NN1CCOCC1)c1cc(-c2ccccc2)nc2ccccc12	none
O=C(CN1CCOCC1)N/N=C/C=C/c1ccccc1	beta cell repl 8.9
O=C(Cc1ccc(Cl)cc1)NCC(=O)N1CCC2(CC1)NCCc1[nH]cnc12	none (no result: Rce1 inhib, beta cell repl, T cell HTS, CR mimetic SO)
COc1ccc(-c2oc3ccccc3c2C(=O)OCc2ccccc2OC)cc1	Rce1 inhib active
COC(=O)/C(=N/Nc1ccc(C)cc1)N1CCCc2ccccc21	CR mimetic SO 63
COc1ccccc1/C=C/C=N/NC(=O)CN1CCN(S(=O)(=O)c2ccc(C)cc2)CC1	Rce1 inhib active
FC(F)(F)c1cccc(N2CCN(C3=Nc4ccccc4Sc4ccccc43)CC2)c1	none (no result: Rce1 inhib, V-ATPase pHluor, beta cell repl, T cell HTS, CR mimetic SO)
COc1cc(-c2nc3ccccn3c2/N=C/c2cccc(OC)c2O)ccc1O	Rce1 inhib active
O=C(COC(=O)CN=C1NS(=O)(=O)c2ccccc21)Nc1ccccc1OC(F)F	V-ATPase pHluor 15
O=C1[C@H]2[C@@H](c3ccc(F)cc3)N3C(=O)N(c4ccc(Br)cc4)C(=O)[C@@]3(Cc3ccc(Cl)cc3)[C@H]2C(=O)N1C1CCCCC1	V-ATPase pHluor 12
Cc1nc(NC(=O)c2ccc(-c3cc4ccccc4oc3=O)cc2)ccc1Br	none
CCOc1ccc2[nH]c(=O)c(CN(CCN3CCOCC3)Cc3nnnn3C(C)(C)CC)cc2c1	Rce1 inhib active
O=C(Nc1ccc(N2CCOCC2)cc1)C1CCN(C(=O)OCc2ccccc2)CC1	none
CCOc1ncccc1C(=O)OCC(=O)NC(=O)c1ccccc1	none (no result: Rce1 inhib)
O=C(COc1ccc([N+](=O)[O-])cc1)Nc1cccc2nsnc12	none
O=C(C1=C[C@@H](C2CC2)C[C@@H](OCc2ccc(CO)cc2)O1)N1CCN(Cc2ccccc2)CC1	Rce1 inhib active
Cc1cc(Cl)ccc1NC(=O)c1ccc2c(c1)OCO2	V-ATPase pHluor 15
CN(C(=O)c1cccc(NC(=O)Cc2ccc(NC(=O)C3CCCN(C(=O)C4CCC4)C3)cc2)c1)C1CC1 (configuration not stated)	none (no result: Rce1 inhib, beta cell repl, T cell HTS, CR mimetic SO)

Screens as filed in PubChem.
